Assay results published in ChEMBL document CHEMBL4304827, “Design, synthesis and evaluation of structurally diverse chrysin-chromene-spirooxindole hybrids as anticancer agents” (Bioorg Med Chem, 2019).
Activity calls are given as the source filed them. The calls are words filed in the database; no cut-off is given here.

Legend:
[1] = tested on: A549; assay: Antimigratory activity in human A549 cells assessed as reduction in wound healing incubated for 36 hrs by wound healing assay; assay type: functional, cell-based
Summary of the method: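 Confluent A549 monolayers, seeded at 1 × 10^5 cells/well, were scratched with a pipette tip. Medium was replaced with medium containing various concentrations and cells were incubated 36 h. Migration area was measured by microscopy and expressed as a percentage of control (control = 100%). Mean ± SD, ≥3 independent experiments.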

[2] = tested on: A549; assay: Inhibition of colony formation in human A549 cells culture in 0.3% RPMI-1640 medium agar assessed as decrease in size and number of colonies formed incubated for 20 days by NBT staining based assay; assay type: functional, cell-based
Summary of the method: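 A549 cells at 1 × 10^5 cells/mL were treated with various concentrations in 0.3% medium-agar layered over 0.6% medium-agar. Cultures were kept at 37 °C and 5% CO2. Methods give 14 days; the figure legend gives 20 days. Colonies were stained with 1.5 mg/mL NBT and counted as a percentage of control. Mean ± SD, ≥3 experiments.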

[3] = tested on: K562; assay: Antiproliferative activity against human K562 cells assessed as reduction in cell proliferation incubated for 48 hrs by MTT assay; assay type: functional, cell-based; conditions: K562, 48 h
Summary of the method: (§1)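 Log-phase cells were plated at 5 × 10^3/well in RPMI-1640 with 10% FBS and cultured 24 h. Compounds were added at graded concentrations (DMSO <0.1%) for 48 h. MTT (5 mg/mL) was added for about 4 h, formazan was dissolved in DMSO and A490 was read. IC50 was calculated from ≥3 independent experiments and reported as mean ± SD. Chrysin served as positive control.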

[4] = tested on: A549; assay: Induction of apoptosis in human A549 cells assessed as downregulation of Bcl2 protein expression at 10 uM by Western blot analysis; assay type: functional, cell-based; conditions: TDE = time-dependent effect
Summary of the method: (§2)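 A549 cells were exposed to 10 μM for different times and lysed in RIPA buffer with 1 mM PMSF. Protein (20 μg) was separated on 8-12% SDS-PAGE and transferred to PVDF. Membranes were blocked in 5% milk and incubated with primary antibodies overnight at 4 °C, then with anti-rabbit secondary. Bands were quantified by densitometry. Mean ± SD, ≥3 experiments.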

[5] = tested on: PC-3; assay: Antiproliferative activity against human PC3 cells assessed as reduction in cell proliferation incubated for 48 hrs by MTT assay; assay type: functional, cell-based; conditions: PC-3, 48 h; summary of the method: as §1
[6] = tested on: A549; assay: Induction of apoptosis in human A549 cells assessed as upregulation of Bax protein expression at 10 uM by Western blot analysis; assay type: functional, cell-based; conditions: TDE = time-dependent effect; summary of the method: as §2
[7] = tested on: A549; assay: Antiproliferative activity against human A549 cells assessed as reduction in cell proliferation incubated for 48 hrs by MTT assay; assay type: functional, cell-based; conditions: A549, 48 h; summary of the method: as §1
[8] = tested on: A549; assay: Induction of apoptosis in human A549 cells assessed as chromatin shrinkage and apoptotic body formation at higher concentrations incubated for 24 hrs by AO-EB staining based fluorescence microscopy; assay type: functional, cell-based
Summary of the method: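 A549 cells were plated at 3 × 10^5/well and cultured 12 h, then exposed to various concentrations for 24 h. Morphology was observed by microscopy. AO-EB stain (1 mg/mL each, in PBS) was applied for 10 min at room temperature in the dark. Harvested cells were stained with PI for 15 min at room temperature in the dark, then washed. Both stains were examined by fluorescence microscopy.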

[9] = tested on: MRC5; assay: Cytotoxicity against human MRC5 cells assessed as reduction in cell proliferation incubated for 48 hrs by MTT assay; assay type: cell-based; conditions: MRC5, 48 h; summary of the method: as §1
[10] = tested on: A549; assay: Induction of apoptosis in human A549 cells assessed as late apoptotic cells at 5 uM incubated for 24 hrs by annexin V FITC and PI staining based flow cytometry (reference value: 1.32%); assay type: functional
[11] = tested on: A549; assay: Induction of apoptosis in human A549 cells assessed as upregulation of p53 protein expression incubated for 24 hrs by Western blot analysis; assay type: functional, cell-based
Summary of the method: as §2, with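 “treated with various concentrations” for “exposed to 10 μM”, “24 h” for “different times”, “resolved” for “separated”, “probed” for “incubated”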

[12] = tested on: A549; assay: Induction of apoptosis in human A549 cells assessed as necrotic cells at 50 uM incubated for 24 hrs by annexin V FITC and PI staining based flow cytometry (reference value: 2.43%); assay type: functional
[13] = tested on: A549; assay: Induction of apoptosis in human A549 cells assessed as late apoptotic cells at 25 uM incubated for 24 hrs by annexin V FITC and PI staining based flow cytometry (reference value: 1.32%); assay type: functional
[14] = tested on: A549; assay: Induction of apoptosis in human A549 cells assessed as increase in caspase 3 activity incubated for 24 hrs by colorimetry; assay type: functional, cell-based
Summary of the method: (§3)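 A549 cells were plated at 3 × 10^5/well and cultured 12 h, then treated with various concentrations for 24 h. Cells were lysed on ice for 60 min. Lysate containing 200 μg protein was incubated with caspase-3, -8 or -9 colorimetric substrate at 37 °C for 4 h in the dark, and A405 was read. Activation = (treated − blank)/(control − blank). Mean ± SD, ≥3 experiments.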

[15] = tested on: A549; assay: Induction of apoptosis in human A549 cells assessed as upregulation of p21 protein expression incubated for 24 hrs by Western blot analysis; assay type: functional, cell-based
Summary of the method: as §2, with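 “treated with various concentrations” for “exposed to 10 μM”, “24 h” for “different times”, “resolved” for “separated”, “probed” for “incubated”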

[16] = tested on: A549; assay: Induction of apoptosis in human A549 cells assessed as upregulation of Bax protein expression incubated for 24 hrs by Western blot analysis; assay type: functional, cell-based
Summary of the method: as §2, with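 “treated with various concentrations” for “exposed to 10 μM”, “24 h” for “different times”, “resolved” for “separated”, “probed” for “incubated”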

[17] = tested on: A549; assay: Induction of apoptosis in human A549 cells assessed as increase in DNA ladder formation incubated for 24 hrs by agarose gel electrophoresis method; assay type: functional, cell-based
Summary of the method: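 A549 cells were treated with various concentrations for 24 h. Genomic DNA was isolated by lysis, RNase A and proteinase K digestion, then ethanol precipitation. DNA was run on a 2% agarose gel to visualize ladder formation.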

[18] = tested on: A549; assay: Induction of apoptosis in human A549 cells assessed as increase in caspase 9 activity at 100 uM incubated for 24 hrs by colorimetry relative to control; assay type: functional; summary of the method: as §3
[19] = tested on: A549; assay: Induction of apoptosis in human A549 cells assessed as upregulation of Cyt c protein expression at 10 uM by Western blot analysis; assay type: functional, cell-based; conditions: TDE = time-dependent effect; summary of the method: as §2
[20] = tested on: A549; assay: Induction of apoptosis in human A549 cells assessed as downregulation of MDM2 protein expression at 10 uM by Western blot analysis; assay type: functional, cell-based; conditions: TDE = time-dependent effect; summary of the method: as §2
[21] = tested on: A549; assay: Induction of apoptosis in human A549 cells assessed as increase in caspase 8 activity incubated for 24 hrs by colorimetry; assay type: functional, cell-based; summary of the method: as §3
[22] = tested on: A549; assay: Induction of apoptosis in human A549 cells assessed as increase in caspase 8 activity at 100 uM incubated for 24 hrs by colorimetry relative to control; assay type: functional; summary of the method: as §3
[23] = tested on: A549; assay: Induction of apoptosis in human A549 cells assessed as downregulation of 5-Lox protein expression at 10 uM by Western blot analysis; assay type: functional, cell-based; conditions: TDE = time-dependent effect; summary of the method: as §2
[24] = tested on: A549; assay: Antimigratory activity in human A549 cells assessed as reduction in cell migration incubated for 36 hrs by transwell migration assay; assay type: functional, cell-based
Summary of the method: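 Cells were suspended at 1 × 10^4/mL in RPMI-1640 with 1% FBS and seeded in the upper chamber. For the invasion assay the upper chamber was coated with Matrigel. The lower chamber held medium with 10% FBS. Compound was given at various concentrations for 36 h. Membranes were methanol-fixed and stained with 0.1% crystal violet. Cells on the lower side were counted relative to control (100%). Mean ± SD, ≥3 experiments.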

SMILES: CN1C(=O)C2(C(C#N)=C(N)Oc3cc4oc(-c5ccccc5)cc(=O)c4c(O)c32)c2cc(Br)ccc21 (centres undefined)
- inhibition [1]: Dose-dependent effect
- inhibition [2]: Dose-dependent effect
- IC50 [3]: 4.1 µM
- inhibition [4]: Tde
- IC50 [5]: 20.3 µM
- Activity [6]: Tde
- IC50 [7]: 3.15 µM
- Activity [8]: Active
- IC50 [9]: > 100 µM
- Activity [10]: 6.73%
- Activity [11]: Dose-dependent effect
- Activity [12]: 6.11%
- Activity [13]: 13.7%
- Activity [14]: Dose-dependent effect
- Activity [15]: Dose-dependent effect
- Activity [16]: Dose-dependent effect
- Activity [17]: Dose-dependent effect
- fold change (FC) [18]: 1.81
- Activity [19]: Tde
- inhibition [20]: Tde
- Activity [21]: Dose-dependent effect
- fold change (FC) [22]: 2.98
- inhibition [23]: Tde
- inhibition [24]: Dose-dependent effect
